Screening results as filed in PubChem BioAssay.
Wee1 stabilizer: human Wee1 degradation inhibition, primary screen; actives 1.2% (n = 220,000); reporter increase, % at 5 µM; P30291; HeLa Luc-Wee1K328M stability, luciferase luminescence; 100% = proteasome inhibitor MG132 effect;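 active = activation above the mean of all tested compounds plus 3 SD, set per screening run, cut at about 8.8% in these data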;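 also: cells exposed to compound for 20 h before luminescence read; 0% = DMSO alone and 100% = MG132 at 30 µM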
Target sequence (P30291 whole entry K328M): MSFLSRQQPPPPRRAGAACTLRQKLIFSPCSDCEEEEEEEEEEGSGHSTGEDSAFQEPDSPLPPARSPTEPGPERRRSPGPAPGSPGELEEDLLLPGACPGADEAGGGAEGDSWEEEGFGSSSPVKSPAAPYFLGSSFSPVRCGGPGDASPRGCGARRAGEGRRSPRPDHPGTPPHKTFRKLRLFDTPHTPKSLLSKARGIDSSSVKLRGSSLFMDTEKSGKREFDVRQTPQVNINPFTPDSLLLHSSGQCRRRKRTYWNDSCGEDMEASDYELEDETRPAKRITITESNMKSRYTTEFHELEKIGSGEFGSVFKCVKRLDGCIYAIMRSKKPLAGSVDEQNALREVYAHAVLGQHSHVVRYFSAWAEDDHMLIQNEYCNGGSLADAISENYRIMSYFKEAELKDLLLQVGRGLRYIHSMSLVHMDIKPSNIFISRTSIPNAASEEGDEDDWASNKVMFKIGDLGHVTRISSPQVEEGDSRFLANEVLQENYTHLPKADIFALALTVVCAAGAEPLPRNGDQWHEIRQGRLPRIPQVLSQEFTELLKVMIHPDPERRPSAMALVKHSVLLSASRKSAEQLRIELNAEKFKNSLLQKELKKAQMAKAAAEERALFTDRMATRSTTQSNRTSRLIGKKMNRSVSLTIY
TNF death inh: TNF-alpha cell death inhibition in Jurkat FADD-/- cells. Jurkat FADD-/- TNF necroptosis rescue, ATP luminescence, 24 h; 0 = TNF only, 100 = no-TNF cells. activation (protection from cell death), % at 10 µM. actives 0.068% (n = 220,000);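 active = activation, meaning protection from cell death, of at least 50% relative to plate controls; inactive = activation below 50%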;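 also: necroptosis triggered by 40 ng/mL TNF-alpha added together with compound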
p97 inhibitor: inhibitors of human p97 ATPase; P55072; recombinant p97 ATPase, Kinase-Glo ATP luminescence, 3 h; inhibition, % at 8 µM; actives 0.42% (n = 220,000); in the data active = inhibition above about 15%;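 also: 0% = DMSO vehicle and 100% = wells lacking enzyme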
PfM18AAP inh: PfM18AAP enzyme inhibition. recombinant PfM18AAP, H-Glu-NHMec fluorogenic cleavage. inhibition, % at 7.35 µM. actives 1.2% (n = 290,000). AID 1822;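 active = inhibition above the campaign mean inhibition over all tested compounds plus 3 SD, cut at about 28% in these data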;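 also: 0% = plate median of test compound wells and 100% = 2 mM ZnCl2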
zVAD death inh: blocks zVAD induced death of L929 cells. L929 zVAD necroptosis rescue, ATP luminescence, 24 h; with zVAD 60 µM. viability rescue, % at 10 µM. AID 1377. actives 0.38% (n = 220,000);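 active = activation, scaled between plate controls, above about 75%, limit read from the data; inactive = activation under that limit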;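 also: 0% = zVAD with DMSO and 100% = DMSO alone without zVAD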
RBBP9 inh: blocks human serine hydrolase RBBP9; O75884; actives 0.2% (n = 220,000); AID 1515; recombinant RBBP9, FP-Rh probe fluorescence polarization; inhibition, % at 7.94 µM;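 active = inhibition above the campaign mean of all tested compounds plus 3 SD, cut at about 14% in these data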;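 also: plate controls were DMSO wells with RBBP9 for no effect and wells lacking RBBP9 protein for full effect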
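System: RBBP9 protein / Quantity: 2.5 µM RBBP9 dispensing solution, before mixing / Also added: Serine-hydrolase probe FP-Rh, 375 nM pre-mixing / Dosing: 7.94 µM single dose, 0.794% DMSO / Timing: enzyme-compound preincubation 30 min, then probe labeling 45 min, 25 °C / Signal: FP readout at 525/598 nm / Controls: DMSO-treated enzyme wells and wells lacking RBBP9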
zVAD necrop conf: confirmed blocker of zVAD induced death in L929 cells; actives 16% (n = 760); activation (protection from necroptosis), % at 10 µM; L929 zVAD-induced necroptosis rescue, ATP luminescence, 24 h; shares compounds with zVAD death inh;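 active = mean protection from necroptosis of at least 50% over duplicate tests; inactive = mean protection below 50%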;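 also: 0% = cells with zVAD alone and 100% = vehicle cells without zVAD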
* hit, by the source's call; . = not tested or not shown. Only some compounds are listed: those with a hit (about 2.7% of all), similar ones and a draw of the others.

SMILES	Wee1 stabilizer	TNF death inh	p97 inhibitor	PfM18AAP inh	zVAD death inh	RBBP9 inh	zVAD necrop conf
COc1ccc(-c2cc(C(F)(F)F)nc(NCc3ccco3)n2)cc1OC	-0.8	-1.4	-4.2	11.2	2.5	-7.2	.
O=C(COC(=O)CCc1nc2ccccc2c(=O)[nH]1)Nc1ccccc1Cl	1.8	1.6	9.6	-2.0	0.2	-2.1	.
CCC(=O)Nc1ccc(C(=O)CSc2nc3ccc(C)cc3[nH]2)cc1	0.8	2.6	7.0	-0.2	75.6*	-9.9	38.9
Cc1cc(C)nc(SCC(=O)c2ccc(C)c(C)c2)n1	.	.	.	-9.1	.	.	.
O=C(/C=C/c1cccs1)Nc1nccs1	0.0	11.4	-2.4	-16.3	79.3*	-7.5	1.0
CN(C)S(=O)(=O)c1ccc(Cl)c(NC(=O)CSc2nnnn2-c2ccc(O)cc2)c1	0.2	9.5	-6.8	-4.6	86.0*	-3.6	88.1*
COc1ccc(-n2cnc3ccccc32)cc1	-0.7	0.3	-0.3	-5.6	80.3*	5.3	38.3
CCOC(=O)c1nc(-c2ccccc2)oc1N1CCOCC1	0.5	0.0	1.9	5.0	4.5	0.9	.
COc1ccc(C)cc1NC(=O)CSc1nnc(-c2cc(C)[nH]n2)n1N	.	.	.	-2.5	.	.	.
Cc1cc(C)c2c(N)c(C(=O)NC3CCCC3)sc2n1	6.7	1.1	8.7	7.2	-0.7	3.2	.
COc1cc([N+](=O)[O-])ccc1NC(=O)COC(=O)c1ccc(NC(N)=O)cc1	1.5	2.6	4.9	-11.2	78.4*	-4.6	38.7
Cc1cc(NC(=O)Cc2ccsc2)ccc1Br	.	.	.	-1.7	.	.	.
COc1ccc(C(=O)Nc2ccc(-c3nnn(CC(=O)NCc4ccco4)n3)cc2)cc1	2.7	-4.2	-8.1	3.2	77.0*	-23.1	36.4
Cc1cc(NCCCN2CCOCC2)n2ncc(-c3ccc(Cl)cc3)c2n1	2.4	-1.2	1.7	-5.7	84.4*	-0.1	1.0
Cc1ccc(C(=O)Nc2nccs2)cc1	1.6	11.6	-9.2	-4.7	85.9*	-5.2	38.9
COc1ccc(/C=C/c2nc(-c3ccccc3O)n[nH]2)cc1OC	3.9	0.5	3.9	5.8	81.3*	-7.3	4.0
Cc1ccc(-c2nc(N/N=C/c3cccc([N+](=O)[O-])c3)c3ccccc3n2)cc1	2.5	-9.9	2.8	11.6	-0.2	-4.5	.
O=C(Cc1ccccc1)N1CCc2ccccc21	4.2	3.7	1.1	-9.5	0.8	2.6	.
Cc1cnc(NC(=O)c2cc3ccccc3o2)s1	1.6	9.7	1.2	-7.9	81.1*	-0.5	0.4
CCc1ccc(Nc2cc(=O)n(C3CCCCC3)c(=O)[nH]2)cc1	1.7	-1.8	0.1	8.1	0.2	4.3	.
Cc1ccc(OCC(=O)N/N=C2\CC(=O)CC(C)(C)C2)c(Br)c1	.	.	.	-8.1	.	.	.
CCC(=O)Nc1nc2ccc3nc(C)sc3c2s1	-0.7	-0.3	8.1	-1.0	84.0*	-10.4	31.4
COCCNC(=O)c1ccccc1NC(=O)COc1ccccc1	-0.3	0.4	10.7	2.6	-0.5	14.1	.
O=C1/C(=C/c2ccc(Cl)cc2)SC(=S)N1CCC(=O)N1CCCCC1CCO (centres undefined)	.	.	.	2.0	.	.	.
CCn1c(NC(=O)c2ccc(F)cc2)c2ccccc2nc1=O	2.3	-10.1	-1.2	-4.2	-0.3	0.5	.
SMILES	Wee1 stabilizer	TNF death inh	p97 inhibitor	PfM18AAP inh	zVAD death inh	RBBP9 inh	zVAD necrop conf
O=C(CCn1c(=S)oc2ccccc21)Nc1cc([N+](=O)[O-])ccc1F	.	.	.	-1.5	.	.	.
O=C(COC(=O)c1c2c(nc3ccccc13)/C(=C/c1ccco1)CC2)NC1CCCC1	-2.3	-0.7	0.9	13.4	6.9	-2.0	.
CCC(=O)Nc1ccc2c(c1)ncn2-c1ccc(C)cc1	3.7	2.5	6.1	-0.2	84.2*	0.3	36.0
Cc1cnc(N)c2c(=O)oc3ccccc3c12	2.2	-0.7	-8.5	4.9	84.3*	-2.6	3.3
O=C(Cn1nnc(-c2ccc(Cl)cc2)n1)NCc1ccco1	0.0	1.6	1.9	0.1	2.1	5.9	.
c1ccc(COCCC2CO2)cc1 (centres undefined)	.	.	.	-5.5	.	.	.
CC1(Cc2ccc3c(c2)OCO3)NC(=O)NC1=O (centres undefined)	-1.6	17.2	2.4	1.3	102.4*	-5.1	58.7*
O=C(NCC1CCCO1)c1ccc(N2CCCCC2)c([N+](=O)[O-])c1 (centres undefined)	.	.	.	-1.3	.	.	.
O=c1oc2ccccc2n1CSC1=NCCS1	-0.6	61.0*	-5.5	-0.1	100.9*	4.9	1.3
NC(=O)c1ccsc1NC(=O)c1cccs1	-1.4	-1.5	8.2	7.3	26.2	-10.3	.
CC(C)c1ccccc1NC1=CC(=O)CC(C)(C)C1	0.7	0.5	1.8	-1.3	-0.1	-0.3	.
CCOc1ccc(Cc2noc3c2C(=O)CC(C)(C)C3)cc1OCC	1.0	2.0	0.4	-0.5	0.0	0.0	.
O=C(COc1ccc(/C=N/NC(=O)C(=O)N2CCCCCC2)cc1)Nc1ccccc1Cl	0.0	0.3	-3.2	-0.3	78.2*	2.2	44.9
O=C(NCCCn1ccnc1)c1cc(-c2cccs2)on1	-0.7	-8.7	4.9	10.7	76.0*	-1.4	4.1
N=C1C(c2ccccc2)=C(O)CN1c1cccc(S(N)(=O)=O)c1	2.9	1.6	6.3	10.8	0.7	-4.3	.
O=C(NCCN1CCCC1)c1ccc2c(=O)n(CCc3ccccc3)c(=O)[nH]c2c1	1.4	-1.7	-6.3	0.2	91.0*	-8.5	6.3
Cn1c(=O)c2[nH]c(N3CCN(c4ccccn4)CC3)nc2n(C)c1=O	-0.4	2.8	4.8	3.3	75.0*	-11.9	2.4
COc1ccc(N(CCC#N)C(=O)/C(C#N)=C\c2cccs2)cc1	-1.2	0.3	-9.0	10.8	-0.9	-9.5	.
O=c1c(/C=N/N2CCOCC2)c(C(F)(F)F)[nH]n1-c1ccccc1	5.9	0.3	7.7	-1.7	2.5	-3.1	.
CCOC(=O)c1sc(NC(=O)C(C)Sc2nnc(N)s2)nc1C (centres undefined)	1.0	1.1	5.9	3.6	77.8*	-5.6	1.9
COc1ccc(-c2cnc(N)nc2-c2ccc(OC)cc2O)cc1	0.6	0.8	6.2	-0.5	92.5*	-5.8	7.8
CCn1c(SCc2ccc(C(=O)Nc3nccs3)cc2)nnc1-c1ccc(N)cc1	0.8	17.4	-3.2	-4.0	88.4*	1.2	71.1*
Cc1ccc(CNC(=O)CC(C)S(=O)(=O)c2ccc3c(c2)NC(=O)C(C)S3)cc1 (centres undefined)	.	.	.	1.8	.	.	.
O=C(Nc1ccc(NC(=S)NC(=O)C(c2ccccc2)c2ccccc2)cc1)c1ccccc1	-3.2	-8.8	4.9	-0.2	77.8*	-46.2	37.9
